Experimental data as given in ChEMBL document CHEMBL1127729, “Synthesis and pharmacological evaluation of phenylacetamides as sodium-channel blockers” (J Med Chem, 1994).

How the values were obtained:
[1] = biological target: Sodium channel protein type 2 subunit alpha (Rattus norvegicus, UniProt P04775); experiment: Inhibition of veratridine-induced Na+ influx in chinese hamster ovary cells expressing alpha subunit of rat brain type voltage-gated sodium channel type 2; assay type: functional
Summary of the method: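 CNaIIA-1 cells (CHO-K1 transfected with rat brain IIA α subunit cDNA) in choline-based KRH buffer, pH 7.4. Compound at 0.01–100 μM final, added with 30 μM veratridine plus α-scorpion venom, 11 min at 37 °C. Cell-retained radioactivity counted after Triton lysis; IC50 determined.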

[2] = biological target: Sodium channel alpha subunits; brain (Types I, II, III) (Rattus norvegicus, UniProt P04775+P04774+P08104); experiment: Inhibition of [3H]- batrachotoxin binding to sodium channel in rat neocortical membrane; assay type: cell membranes
Rattus norvegicus [3] = organism: Rattus norvegicus; experiment: In vitro inhibition of veratridine induced LDH release in rat embryos; assay type: functional
Summary of the method: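 Rat embryo cortical neuron cultures, 17–18 days old, given compound together with 100 μM veratridine in HEPES saline (pH 7.4) for 10 min. Medium was then replaced by serum-free medium. LDH in medium taken 1 day later, read kinetically as A340 decline of NADH after pyruvate addition at 37 °C.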

Rattus norvegicus [4] = organism: Rattus norvegicus; experiment: In vitro inhibition of hypoxic-mediated cell injury in Dawley fetal rat brain

Chain of Sodium channel protein type 2 subunit alpha (P04775 whole entry): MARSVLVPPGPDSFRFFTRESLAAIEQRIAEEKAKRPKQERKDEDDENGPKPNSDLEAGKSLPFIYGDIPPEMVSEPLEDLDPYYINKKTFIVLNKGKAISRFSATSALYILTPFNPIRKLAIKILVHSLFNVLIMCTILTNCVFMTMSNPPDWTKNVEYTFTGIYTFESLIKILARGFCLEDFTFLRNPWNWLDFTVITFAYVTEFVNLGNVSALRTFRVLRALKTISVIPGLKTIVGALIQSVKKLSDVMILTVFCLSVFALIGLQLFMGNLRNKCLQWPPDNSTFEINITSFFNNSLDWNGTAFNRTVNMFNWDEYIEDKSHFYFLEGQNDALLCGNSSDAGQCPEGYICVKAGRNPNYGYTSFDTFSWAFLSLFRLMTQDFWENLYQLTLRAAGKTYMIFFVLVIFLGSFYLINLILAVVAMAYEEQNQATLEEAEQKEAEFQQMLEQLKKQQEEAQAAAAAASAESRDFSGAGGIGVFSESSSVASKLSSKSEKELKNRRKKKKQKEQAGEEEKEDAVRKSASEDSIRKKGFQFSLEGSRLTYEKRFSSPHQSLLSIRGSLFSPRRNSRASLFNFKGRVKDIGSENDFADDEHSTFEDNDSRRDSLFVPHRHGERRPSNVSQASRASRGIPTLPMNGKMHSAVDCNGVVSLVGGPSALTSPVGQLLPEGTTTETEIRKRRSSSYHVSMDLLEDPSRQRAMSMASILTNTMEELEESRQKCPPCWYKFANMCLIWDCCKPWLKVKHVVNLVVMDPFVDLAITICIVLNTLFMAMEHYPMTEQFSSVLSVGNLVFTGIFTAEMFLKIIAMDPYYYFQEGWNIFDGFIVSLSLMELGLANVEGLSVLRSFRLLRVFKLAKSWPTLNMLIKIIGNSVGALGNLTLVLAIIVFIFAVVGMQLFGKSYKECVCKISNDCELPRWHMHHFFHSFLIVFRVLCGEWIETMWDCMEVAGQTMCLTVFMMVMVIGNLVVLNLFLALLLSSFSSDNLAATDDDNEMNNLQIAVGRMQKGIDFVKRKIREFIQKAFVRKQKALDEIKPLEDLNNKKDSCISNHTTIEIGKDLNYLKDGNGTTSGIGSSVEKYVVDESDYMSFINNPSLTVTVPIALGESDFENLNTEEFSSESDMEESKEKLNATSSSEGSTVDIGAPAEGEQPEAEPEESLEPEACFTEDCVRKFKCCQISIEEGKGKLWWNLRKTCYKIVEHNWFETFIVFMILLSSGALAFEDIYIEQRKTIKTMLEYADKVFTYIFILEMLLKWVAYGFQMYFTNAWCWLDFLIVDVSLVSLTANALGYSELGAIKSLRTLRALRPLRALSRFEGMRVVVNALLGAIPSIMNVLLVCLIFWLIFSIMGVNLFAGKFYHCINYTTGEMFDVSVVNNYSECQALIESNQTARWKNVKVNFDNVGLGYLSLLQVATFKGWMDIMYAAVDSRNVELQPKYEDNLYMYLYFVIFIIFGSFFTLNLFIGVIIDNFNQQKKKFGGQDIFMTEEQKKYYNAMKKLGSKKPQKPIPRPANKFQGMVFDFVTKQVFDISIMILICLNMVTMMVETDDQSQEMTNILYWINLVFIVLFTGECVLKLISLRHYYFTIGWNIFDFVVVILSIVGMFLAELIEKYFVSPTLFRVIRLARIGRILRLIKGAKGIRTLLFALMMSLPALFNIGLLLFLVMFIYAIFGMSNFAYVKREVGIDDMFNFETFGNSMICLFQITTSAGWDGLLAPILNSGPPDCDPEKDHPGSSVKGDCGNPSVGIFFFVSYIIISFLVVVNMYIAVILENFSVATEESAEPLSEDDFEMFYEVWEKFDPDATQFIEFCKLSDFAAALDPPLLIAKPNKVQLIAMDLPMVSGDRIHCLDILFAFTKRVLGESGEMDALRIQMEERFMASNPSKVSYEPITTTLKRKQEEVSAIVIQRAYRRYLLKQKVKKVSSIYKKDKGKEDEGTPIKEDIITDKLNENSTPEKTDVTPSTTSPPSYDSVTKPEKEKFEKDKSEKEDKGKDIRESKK

Structure (SMILES) | IC50 [1] [µM] | Ki [2] [µM] | IC50 (Rattus norvegicus [3]) [µM] | IC50 (Rattus norvegicus [4]) [µM]
CC1CCCC(C)N1CCCNC(=O)C(c1ccccc1Cl)c1ccccc1Cl (centres undefined) | 3.5 | 0.073 | 6 | 4.8
CC1CCCC(C)N1CCCNC(=O)Cc1cccc2ccccc12 (centres undefined) | > 100 | 6.9 | – | –
COc1ccc(C(C(=O)NCCCN2C(C)CCCC2C)c2ccc(OC)c3ccccc23)c2ccccc12 (centres undefined) | 13 | 0.24 | – | –
CC1CCCC(C)N1CCCNC(=O)C(c1ccc(F)cc1)c1ccc(F)cc1 (centres undefined) | 5.8 | 0.13 | – | –
CC1CCCC(C)N1CCCNC(=O)C1(c2ccccc2)CCCCC1 (centres undefined) | 4.3 | 0.38 | 12 | 61
COc1ccc(C(C(=O)NCCCN2C(C)CCCC2C)c2ccc(OC)cc2)cc1 (centres undefined) | 3.1 | 1 | – | –
CC1CCCC(C)N1CCCNC(=O)Cc1ccccc1 (centres undefined) | > 100 | 21 | > 30 | > 100
CC1CCCC(C)N1CCCNC(=O)N(c1ccccc1)c1ccccc1 (centres undefined) | – | – | > 30 | > 100
CC1CCCC(C)N1CCCN1C(=O)CC(c2ccccc2)(c2ccccc2)C1=O (centres undefined) | 3.6 | 1 | – | –
CC1CCCC(C)N1CCCNC(=O)C1c2ccccc2Oc2ccccc21 (centres undefined) | 13 | 0.41 | – | –
CC1CCCC(C)N1CCCNC(=O)C1c2ccccc2-c2ccccc21 (centres undefined) | 29 | 2.3 | > 30 | 51
Cc1cccc(C)c1NC(=O)CN1CCN(CCCC(c2ccc(F)cc2)c2ccc(F)cc2)CC1 [LIDOFLAZINE] | 2.4 | 0.077 | – | –
CC1CCCC(C)N1CCCNC(=O)C(c1ccccc1)c1ccccc1 (centres undefined) | 2.7 | 0.26 | 5 | 89
CC1CCCC(C)N1CCCNC(=O)C(c1ccc(Cl)cc1)c1ccc(Cl)cc1 (centres undefined) | 4.5 | 0.11 | – | –
Fc1ccc(C(c2ccc(F)cc2)N2CCN(C/C=C/c3ccccc3)CC2)cc1 [FLUNARIZINE] | – | – | 2 | –
